This is an account of results in ChEMBL document CHEMBL1144184, “Preparation and biological evaluation of 5-substituted retinoic acids” (2008).

For test [1], the system named is HL-60. Briefly: Induction of human HL-60 cell differentiation assessed as cell surface CD11b antigen expression measured as mean fluorescence index at 0.0001 uM to 1 uM after 3 days by FACS relative to ATRA. The format is functional. The method, boiled down:
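Thymidine-synchronized HL-60 cells, 10⁵ cells/well, cultured 3 days with retinoids (10^-10–10^-6 M) in RPMI-1640. CD11b surface expression quantified by flow cytometry (excitation 490 nm, emission 520 nm), 10⁴ cells counted per treatment. Readout is mean fluorescence index (% fluorescent cells × mean intensity), normalized to ATRA values.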
On the technique in general: A flow cytometer gives signals particle by particle.

Test [2] concerns HL-60. Briefly: Antiproliferative activity against human HL-60 cells assessed as cell cycle distribution at 0.0001 uM to 1 uM after 3 days by FACS relative to ATRA. The format is functional. The method, boiled down: (§1)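 HL-60 cells (RPMI-1640, 10% dextran-coated charcoal-treated FCS, kanamycin; S-phase synchronized twice with 2.5 mM thymidine) seeded 10⁵ cells/well and exposed to retinoids for 3 days at 37 °C, 5% CO₂. Cells permeabilized with 0.2% Triton-X plus RNase (37 °C, 1 h), stained with propidium iodide (4 °C, 20 min), and cell cycle phases quantified by flow cytometry (488 nm argon laser).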

Test [3] concerns HL-60. Kind of test: Induction of apoptosis in human HL-60 cells assessed as DNA fragmentation by agarose gel electrophoresis. It counts as functional, cell-based. The essentials: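 HL-60 cells exposed to increasing retinoid concentrations. DNA isolated from each culture, run on a 2% agarose gel, stained with ethidium bromide and viewed under UV. Laddering scored as positive or negative.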

The target of test [4] is T1, Retinoic acid receptor beta (Homo sapiens) (UniProt P10826).
T1 sequence (whole entry): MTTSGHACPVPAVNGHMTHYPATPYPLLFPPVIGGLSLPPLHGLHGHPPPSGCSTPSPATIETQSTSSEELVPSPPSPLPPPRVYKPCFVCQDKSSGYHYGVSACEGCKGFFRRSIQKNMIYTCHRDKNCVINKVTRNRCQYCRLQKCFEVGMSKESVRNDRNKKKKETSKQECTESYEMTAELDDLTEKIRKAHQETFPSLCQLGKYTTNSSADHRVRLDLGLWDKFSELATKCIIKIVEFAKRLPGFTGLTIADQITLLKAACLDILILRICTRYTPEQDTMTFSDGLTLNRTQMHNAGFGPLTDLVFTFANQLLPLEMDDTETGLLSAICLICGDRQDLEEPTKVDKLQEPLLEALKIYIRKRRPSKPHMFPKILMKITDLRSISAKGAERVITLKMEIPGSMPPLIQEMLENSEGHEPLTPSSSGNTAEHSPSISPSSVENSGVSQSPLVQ
Briefly: Increase in transcriptional activity of human RARbeta receptor expressed in human MG63 cells co-transfected with pGL3-RARE at 1 uM by luciferase reporter gene assay relative to ATRA. It counts as cell-based. As to conditions: MG-63, in the assay text read “relative to control” for “relative to ATRA”. The essentials: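 MG-63 osteosarcoma cells in DMEM with 10% charcoal-stripped FCS were seeded 2 × 10⁵/well the day before transfection. Cotransfected (Tfx-50) with human RARβ promoter–RARE3-SV40-luciferase reporter and pRL-CMV control. Retinoids applied for 2 days at 10^-6 M. Firefly luciferase normalized to Sea Pansy luciferase, expressed as fold induction over control. At least three repeats, mean ± SE.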
Background: A reporter such as luciferase makes a cellular process visible.

Test [5] deals with HL-60. Briefly: Cell cycle arrest in human HL-60 cells assessed as accumulation at G0/G1 phase at 10 pM to 1 uM by FACS. It counts as functional, cell-based. The method, boiled down:
as §1

Calls of active or inactive are those of the source. The calls are words filed in the database; no cut-off is given here. A value given as a limit tells only on which side of the number the result lay.

Regarding `CC(=C/C=C/C(C)=C/C(=O)O)/C=C/C1=C(Cc2ccc3ccccc3c2)CCCC1(C)C`, the Activity was less than 0.22 in the test with HL-60 [1] and less than 0.81 in the test on HL-60 [2]. Further, the outcome in the test with HL-60 [3] was inactive.

Regarding `CCCCC1=C(/C=C/C(C)=C\C=C\C(C)=C\C(=O)O)C(C)(C)CCC1`, the Activity is 9 in the test on HL-60 [1] and 14 in the test with HL-60 [2]. For the same compound, in the test with HL-60 [3], the result was inactive.

Turning to `CCCCC1=C(/C=C/C(C)=C/C=C/C(C)=C/C(=O)O)C(C)(C)CCC1`, the result (in test [4]; in the test on HL-60 [5]) was Active. The figures for the Activity in the test with HL-60 [1] and in the test on HL-60 [2] were 129 and 193, respectively. Besides, the result in the test with HL-60 [3] was inactive.

For `CC(/C=C/C1=C(Cc2ccc3ccccc3c2)CCCC1(C)C)=C\C=C\C(C)=C\C(=O)O`, the outcome (in test [4]; in the test with HL-60 [5]) was Active. Also, the Activity is less than 0.22 with HL-60 [1] and less than 0.81 with HL-60 [2]. The outcome with HL-60 [3] was inactive.

For `CC(/C=C/C1=C(CC(C)C)CCCC1(C)C)=C\C=C\C(C)=C\C(=O)O`, the result (in test [4]; with HL-60 [5]) was Active. The results for the Activity in the test on HL-60 [1] and in the test with HL-60 [2] were 310 and 35, respectively. Besides, in the test on HL-60 [3], the result was inactive.

For `CC(=C/C=C/C(C)=C/C(=O)O)/C=C/C1=C(Cc2ccccc2)CCCC1(C)C`, the Activity in the test on HL-60 [1] is listed as 6; with HL-60 [2] it was 11. Also, the result in the test with HL-60 [3] was inactive.

Take `CC(/C=C/C1=C(Cc2ccccc2)CCCC1(C)C)=C\C=C\C(C)=C\C(=O)O`: the result (in test [4]; with HL-60 [5]) was Active. Moreover, the Activity with HL-60 [1] and in the test on HL-60 [2] was 2 throughout. Besides, in the test with HL-60 [3], the result was inactive.

As for `CC(=C/C=C/C(C)=C/C(=O)O)/C=C/C1=C(CC(C)C)CCCC1(C)C`, the Activity in the test with HL-60 [1] amounted to 10; in the test on HL-60 [2], 16. The outcome in the test on HL-60 [3] was inactive.
